Test results as given in ChEMBL document CHEMBL4680226, “Design, synthesis, and evaluation of N-phenyl-4-(2-phenylsulfonamido)-benzamides as microtubule-targeting agents in drug-resistant cancer cells, displaying HDAC inhibitory response” (Eur J Med Chem, 2020).
The source made the active and inactive calls. The rule behind the calls is not given here.

Columns and labels:
KB7D [1] = test: Induction of apoptosis in human KB7D cells assessed as increase in cleaved caspase-3 expression at 0.01 to 0.1 uM measured after 48 hrs by Western blot analysis; type: functional, cell-based; conditions: dose 0.01-0.1 µM
Outline: (§1)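 Resistant KB cells attached overnight, then drug-treated at the stated concentrations and times (24 h or 48 h). Lysates were immunoblotted for cleaved PARP, caspase-3, -8 and -9, and γH2AX, with anti-mouse or anti-rabbit IgG secondaries.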

KB7D [2] = test: Induction of apoptosis in human KB7D cells assessed as increase in activated gammaH2AX expression at 0.1 to 0.5 uM measured after 24 hrs by Western blot analysis; type: functional, cell-based; conditions: dose 0.1-0.5 µM; outline: as §1
KB-VIN [3] = test: Induction of apoptosis in human KB-VIN cells assessed as increase in cleaved caspase-8 expression by Western blot analysis; type: functional, cell-based; outline: as §1
KB7D [4] = test: Induction of apoptosis in human KB7D cells assessed as increase in cleaved caspase-3 expression by Western blot analysis; type: functional, cell-based; outline: as §1
KB7D [5] = test: Cell cycle arrest in human KB7D cells assessed as increase in accumulation at sub-G1 phase at 0.01 to 0.1 uM measured after 48 hrs by propidium iodide staining based flow cytometry; type: functional; conditions: dose 0.01-0.1 µM
Outline: (§2)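 Cells seeded at 2.5×10^5 per well and exposed to DMSO or compound for the stated times. They were washed in PBS and fixed overnight in ice-cold 70% ethanol at −20 °C. Staining used propidium iodide 80 µg/mL with 0.1% Triton X-100 and RNase A 100 µg/mL in PBS. DNA content was read by FACScan flow cytometry.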

KB-VIN [6] = test: Induction of apoptosis in human KB-VIN cells assessed as increase in cleaved caspase-9 expression at 0.1 to 0.5 uM measured after 24 hrs by Western blot analysis; type: functional, cell-based; conditions: dose 0.1-0.5 µM; outline: as §1
Tubulin (Homo sapiens) = Tubulin (Homo sapiens) (UniProt P68371+Q9H4B7+P0DPH7+P68366+Q13509+Q71U36+P04350+Q3ZCM7+P07437+P68363+Q9BQE3+Q6PEY2+Q13885+Q9BVA1+Q9BUF5); test: Induction of microtubule disruption in human KB-VIN cells assessed as polymerized fraction at 0.1 uM measured after 16 hrs by SDS-PAGE analysis (reference value: 23.1 to 25.5%); type: cell-based
Outline: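 KB-Vin or KB-7D cells treated 16 h, then lysed 5 min at 37 °C in the dark in hypotonic buffer (1% NP-40, 1 mmol/L MgCl2, 2 mmol/L EGTA, 50 mmol/L Tris-HCl pH 6.8, protease inhibitors). Spun 13000 rpm, 10 min, room temperature. Soluble supernatant and resuspended polymerized pellet run on SDS-PAGE.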

KB7D [7] = test: Induction of apoptosis in human KB7D cells assessed as increase in cleaved caspase-9 expression by Western blot analysis; type: functional, cell-based
Outline: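 KB-7D cells in RPMI 1640 with 5% FBS and 1% penicillin-streptomycin at 37 °C, 5% CO2, attached overnight. Treated with indicated concentrations for 24 or 48 h, lysed, and immunoblotted for cleaved caspases.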

KB-VIN [8] = test: Induction of apoptosis in human KB-VIN cells assessed as increase in cleaved PARP expression at 0.1 to 0.5 uM measured after 24 hrs by Western blot analysis; type: functional, cell-based; conditions: dose 0.1-0.5 µM; outline: as §1
Histone deacetylase 8 = target: T1, Histone deacetylase 8 (Homo sapiens, UniProt Q9BY41); test: Inhibition of human recombinant HDAC8 using RHKAcKAc-AMC as substrate measured after 60 mins by fluorescence assay
T1 sequence (Q9BY41 whole entry): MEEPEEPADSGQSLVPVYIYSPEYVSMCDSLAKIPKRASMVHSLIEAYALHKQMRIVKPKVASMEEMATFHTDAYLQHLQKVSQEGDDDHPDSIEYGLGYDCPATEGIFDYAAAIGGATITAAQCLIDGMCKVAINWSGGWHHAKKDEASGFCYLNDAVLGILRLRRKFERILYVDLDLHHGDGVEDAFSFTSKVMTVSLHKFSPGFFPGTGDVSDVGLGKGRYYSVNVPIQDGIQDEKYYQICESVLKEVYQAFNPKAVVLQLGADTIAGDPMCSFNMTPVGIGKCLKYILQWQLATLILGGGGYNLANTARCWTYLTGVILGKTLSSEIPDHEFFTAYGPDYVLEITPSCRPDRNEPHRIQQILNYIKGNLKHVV

KB-VIN [9] = test: Induction of apoptosis in human KB-VIN cells assessed as increase in cleaved PARP expression by Western blot analysis; type: functional, cell-based; outline: as §1
KB-VIN [10] = test: Induction of apoptosis in human KB-VIN cells assessed as increase in activated gammaH2AX expression by Western blot analysis; type: functional, cell-based; outline: as §1
Histone deacetylase 1 = Histone deacetylase 1 (Homo sapiens, UniProt Q13547); test: Inhibition of recombinant human full-length C-terminal FLAG-His tagged HDAC1 (1 to 482 residues) expressed in Sf21 insect cells using RHK-K(Ac)-AMC as substrate measured after 60 mins by fluorescence assay
KB-VIN [11] = test: Induction of apoptosis in human KB-VIN cells assessed as increase in cleaved caspase-9 expression at 0.05 uM measured after 48 hrs by Western blot analysis; type: functional, cell-based; outline: as §1
KB7D [12] = test: Induction of apoptosis in human KB7D cells assessed as increase in cleaved PARP expression at 0.01 to 0.1 uM measured after 48 hrs by Western blot analysis; type: functional, cell-based; conditions: dose 0.01-0.1 µM; outline: as §1
KB-VIN [13] = test: Induction of apoptosis in human KB-VIN cells assessed as increase in cleaved caspase-8 expression at 0.1 to 0.5 uM measured after 24 hrs by Western blot analysis; type: functional, cell-based; conditions: dose 0.1-0.5 µM; outline: as §1
KB7D [14] = test: Cell cycle arrest in human KB7D cells assessed as increase in accumulation at G2/M phase at 0.01 to 0.05 uM measured after 18 to 24 hrs by propidium iodide staining based flow cytometry; type: functional; conditions: dose 0.01-0.05 µM, time 18-24 hrs; outline: as §2
KB7D [15] = test: Induction of apoptosis in human KB7D cells assessed as increase in cleaved PARP expression by Western blot analysis; type: functional, cell-based; outline: as §1
KB-VIN [16] = test: Induction of apoptosis in human KB-VIN cells assessed as increase in cleaved caspase-3 expression at 0.05 uM measured after 48 hrs by Western blot analysis; type: functional, cell-based; outline: as §1

Chain of Histone deacetylase 1 (Q13547 whole entry, the tested form may be a part): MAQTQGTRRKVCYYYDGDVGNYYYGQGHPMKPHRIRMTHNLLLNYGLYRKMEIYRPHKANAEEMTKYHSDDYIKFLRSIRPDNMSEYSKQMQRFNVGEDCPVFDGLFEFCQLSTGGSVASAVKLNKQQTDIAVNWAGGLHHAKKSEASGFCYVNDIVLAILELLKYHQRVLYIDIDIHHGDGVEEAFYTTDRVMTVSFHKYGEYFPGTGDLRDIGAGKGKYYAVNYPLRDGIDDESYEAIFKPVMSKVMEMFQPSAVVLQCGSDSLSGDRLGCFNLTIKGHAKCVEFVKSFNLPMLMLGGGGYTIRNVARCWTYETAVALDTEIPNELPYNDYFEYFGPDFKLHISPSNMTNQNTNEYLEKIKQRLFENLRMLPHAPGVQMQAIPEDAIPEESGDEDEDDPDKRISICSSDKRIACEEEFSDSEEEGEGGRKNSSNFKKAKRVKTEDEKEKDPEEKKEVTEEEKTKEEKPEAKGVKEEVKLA

Activity (Tubulin (Homo sapiens)): 20.4%
IC50 (Histone deacetylase 8): > 10000 nM
IC50 (Histone deacetylase 1): 1070 nM
SMILES: COc1ccc(S(=O)(=O)Nc2ccccc2NCc2ccc(C(=O)Nc3ccccc3N)cc2)cc1
Activity (KB7D [1]): Active
Activity (KB7D [2]): Active
Activity (KB-VIN [3]): Dose-dependent effect
Activity (KB7D [4]): Dose-dependent effect
Activity (KB7D [5]): Active
Activity (KB-VIN [6]): Active
Activity (KB7D [7]): Dose-dependent effect
Activity (KB-VIN [8]): Active
Activity (KB-VIN [9]): Dose-dependent effect
Activity (KB-VIN [10]): Dose-dependent effect
Activity (KB-VIN [11]): Active
Activity (KB7D [12]): Active
Activity (KB-VIN [13]): Active
Activity (KB7D [14]): Active
Activity (KB7D [15]): Dose-dependent effect
Activity (KB-VIN [16]): Active
